Measured values: ChEMBL document CHEMBL6083209, “Pyridazinone-based derivatives as anticancer agents endowed with anti-microbial activity: molecular design, synthesis, and biological investigation” (RSC Med Chem, 2024)
Values after ≈ are worked out from the molar mass of the structure shown.

Experiments:
Escherichia coli = assay: Antimicrobial activity against Escherichia coli ATCC 25922 by broth microdilution method
Candida albicans = assay: Antimicrobial activity against Candida albicans ATCC 10231 by broth microdilution method
Staphylococcus aureus [1] = assay: Antimicrobial activity against Staphylococcus aureus ATCC 29213 by broth microdilution method
Staphylococcus aureus [2] = assay: Antimicrobial activity against Staphylococcus aureus; type: functional
RPMI-8226 = assay: Antiproliferative activity against human RPMI-8226 cells assessed as growth inhibition at 10 uM incubated for 48 hrs by SRB method; type: functional; conditions: RPMI-8226, read-out: GI
Summary of the method: (§1)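 NCI-60 one-dose screen at 10 μM. Cells were grown in RPMI 1640 with 5% FBS and 2 mM L-glutamine and plated at 5000–40 000 cells/well for 24 h. Drug exposure was 48 h at 37 °C, 5% CO2. Cells were fixed with TCA, stained with 0.4% SRB and read at 515 nm. Growth is expressed as percent of untreated control and time-zero plates.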

MCF7 = assay: Antiproliferative activity against human MCF7 cells assessed as growth inhibition at 10 uM incubated for 48 hrs by SRB method; type: functional; conditions: read-out: GI
Summary of the method: as §1

SF-295 = assay: Antiproliferative activity against human SF-295 cells assessed as growth inhibition at 10 uM incubated for 48 hrs by SRB method; type: functional; conditions: read-out: GI
Summary of the method: as §1

CCRF-CEM = assay: Antiproliferative activity against human CCRF-CEM cells assessed as growth inhibition at 10 uM incubated for 48 hrs by SRB method; type: functional; conditions: read-out: GI
Summary of the method: as §1

K562 = assay: Antiproliferative activity against human K562 cells assessed as growth inhibition at 10 uM incubated for 48 hrs by SRB method; type: functional; conditions: K562, read-out: GI
Summary of the method: as §1

NCI-H522 = assay: Antiproliferative activity against human NCI-H522 cells assessed as growth inhibition at 10 uM incubated for 48 hrs by SRB method; type: functional; conditions: NCI-H522, read-out: GI
Summary of the method: as §1

T47D = assay: Antiproliferative activity against human T47D cells assessed as growth inhibition at 10 uM incubated for 48 hrs by SRB method; type: functional; conditions: read-out: GI
Summary of the method: as §1

PC-3 = assay: Antiproliferative activity against human PC-3 cells assessed as growth inhibition at 10 uM incubated for 48 hrs by SRB method; type: functional; conditions: PC-3, read-out: GI
Summary of the method: as §1

KM12 = assay: Antiproliferative activity against human KM12 cells assessed as growth inhibition at 10 uM incubated for 48 hrs by SRB method; type: functional; conditions: read-out: GI
Summary of the method: as §1

OVCAR-3 = assay: Antiproliferative activity against human OVCAR-3 cells assessed as growth inhibition at 10 uM incubated for 48 hrs by SRB method; type: functional; conditions: read-out: GI
Summary of the method: as §1

MIC (Escherichia coli) [µg/mL] | MIC (Candida albicans) [µg/mL] | MIC (Staphylococcus aureus [1]) [µg/mL] | SMILES | other results
256 (≈ 635 µM) | 512 (≈ 1270 µM) | 512 (≈ 1270 µM) | O=C(NC(=S)Nc1ccc(-c2ccc(=O)[nH]n2)cc1)c1ccc(F)c(Cl)c1 | –
256 (≈ 708 µM) | 256 (≈ 708 µM) | 128 (≈ 354 µM) | O=c1ccc(-c2ccc(NS(=O)(=O)c3ccc(Cl)cc3)cc2)n[nH]1 | –
256 (≈ 644 µM) | 512 (≈ 1290 µM) | 512 (≈ 1290 µM) | O=C1CCC(c2ccc(NC(=S)NC(=O)c3ccc([N+](=O)[O-])cc3)cc2)=NN1 | –
1020 (≈ 2970 µM) | 256 (≈ 741 µM) | 512 (≈ 1480 µM) | O=c1ccc(-c2ccc(NS(=O)(=O)c3cccc(F)c3)cc2)n[nH]1 | –
256 (≈ 662 µM) | 512 (≈ 1320 µM) | 512 (≈ 1320 µM) | O=C1CCC(c2ccc(NC(=S)NC(=O)c3ccc(Cl)cc3)cc2)=NN1 | –
– | – | – | O=C(Nc1ccc(Cl)c(C(F)(F)F)c1)C(CCl)C(=O)Nc1ccc(Cl)c(C(F)(F)F)c1 | MIC (Staphylococcus aureus [2]): 0.5 µg/mL (≈ 0.985 µM)
256 (≈ 674 µM) | 256 (≈ 674 µM) | 128 (≈ 337 µM) | O=c1ccc(-c2ccc(NS(=O)(=O)c3ccc(F)c(Cl)c3)cc2)n[nH]1 | –
512 (≈ 1280 µM) | 256 (≈ 638 µM) | 128 (≈ 319 µM) | O=c1ccc(-c2ccc(NC(=S)Nc3ccc(Br)cc3)cc2)n[nH]1 | –
– | – | – | O=C(NC(=S)Nc1ccc(Cl)cn1)c1ccc(N2CCCCC2)c([N+](=O)[O-])c1 | MIC (Staphylococcus aureus [2]): 0.06 µg/mL (≈ 0.143 µM)
> 1020 | 512 (≈ 1270 µM) | > 1020 | O=C(NC(=S)Nc1ccc(-c2ccc(=O)[nH]n2)cc1)c1ccc(Cl)c(F)c1 | –
512 (≈ 1210 µM) | 512 (≈ 1210 µM) | 512 (≈ 1210 µM) | O=c1ccc(/C=C/c2ccc(NS(=O)(=O)c3ccc(Cl)c(Cl)c3)cc2)n[nH]1 | –
– | – | – | O=C(Nc1ccc(Oc2ccc(=O)[nH]n2)cc1)Nc1ccc(Cl)c(Cl)c1 | MIC (Staphylococcus aureus [2]): 0.5 µg/mL (≈ 1.28 µM)
256 (≈ 562 µM) | 512 (≈ 1120 µM) | 1020 (≈ 2250 µM) | O=C(NC(=S)Nc1ccc(/C=C/c2ccc(=O)[nH]n2)cc1)c1cccc(Br)c1 | –
> 1020 | 512 (≈ 1330 µM) | > 1020 | O=C(Nc1ccc(Br)cc1)Nc1ccc(-c2ccc(=O)[nH]n2)cc1 | –
256 (≈ 731 µM) | 512 (≈ 1460 µM) | 256 (≈ 731 µM) | O=C(NC(=S)Nc1ccc(-c2ccc(=O)[nH]n2)cc1)c1ccccc1 | –
512 (≈ 1180 µM) | 512 (≈ 1180 µM) | 1020 (≈ 2370 µM) | O=c1ccc(/C=C/c2ccc(NS(=O)(=O)c3cccc(Br)c3)cc2)n[nH]1 | –
> 1020 | > 1020 | 256 (≈ 751 µM) | O=C(Nc1ccc(-c2ccc(=O)[nH]n2)cc1)Nc1cccc(Cl)c1 | inhibition of growth at 10 µM (RPMI-8226): 73.5%; inhibition of growth at 10 µM (MCF7): 64%; inhibition of growth at 10 µM (SF-295): 72.7%; inhibition of growth at 10 µM (CCRF-CEM): 72.9%; inhibition of growth at 10 µM (K562): 68.4%; inhibition of growth at 10 µM (NCI-H522): 73.5%; inhibition of growth at 10 µM (T47D): 74.7%; inhibition of growth at 10 µM (PC-3): 68%; inhibition of growth at 10 µM (KM12): 66.4%; inhibition of growth at 10 µM (OVCAR-3): 62.2%
1020 (≈ 2830 µM) | 256 (≈ 708 µM) | 256 (≈ 708 µM) | O=c1ccc(-c2ccc(NS(=O)(=O)c3cccc(Cl)c3)cc2)n[nH]1 | –
256 (≈ 601 µM) | 64 (≈ 150 µM) | 128 (≈ 301 µM) | O=c1ccc(-c2ccc(NC(=S)Nc3c(Cl)cc(Cl)cc3Cl)cc2)n[nH]1 | –
256 (≈ 594 µM) | 512 (≈ 1190 µM) | 512 (≈ 1190 µM) | O=C1CCC(c2ccc(NC(=S)NC(=O)c3ccc(Br)cc3)cc2)=NN1 | –
1020 (≈ 2300 µM) | 512 (≈ 1150 µM) | 256 (≈ 575 µM) | O=C(NC(=S)Nc1ccc(/C=C/c2ccc(=O)[nH]n2)cc1)c1ccc(Cl)c(Cl)c1 | –
256 (≈ 726 µM) | 512 (≈ 1450 µM) | 512 (≈ 1450 µM) | O=C1CCC(c2ccc(NC(=S)NC(=O)c3ccccc3)cc2)=NN1 | –
256 (≈ 695 µM) | 512 (≈ 1390 µM) | 256 (≈ 695 µM) | O=C(NC(=S)Nc1ccc(-c2ccc(=O)[nH]n2)cc1)c1ccc(F)cc1 | –

SMILES | MIC (Escherichia coli) [µg/mL] | MIC (Candida albicans) [µg/mL] | MIC (Staphylococcus aureus [1]) [µg/mL] | other results
CC(=O)N1CCN(c2ccc(OCC3COC(Cn4ccnc4)(c4ccc(Cl)cc4Cl)O3)cc2)CC1 (centres undefined) [KETOCONAZOLE] | – | 2 (≈ 3.76 µM) | – | –
